Measured values taken from ChEMBL document CHEMBL4732112, “Synthesis and in vitro evaluation of novel spiroketopyrazoles as acetyl-CoA carboxylase inhibitors and potential antitumor agents” (Eur J Med Chem, 2021).
The source made the active and inactive calls. The calls are words filed in the database; no cut-off is given here.

Key:
HepG2 [1] = experiment: Antiproliferative activity against human HepG2 cells assessed as cell viability at 0.5 uM measured after 5 days in presence of 25 uM palmitate by MTT assay relative to control; assay type: functional; conditions: HepG2, 120 h, time 5 day, read-out: Activity
In short: (§1)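 HepG2 treated with 0.5 μM plus 0, 10 or 25 μM palmitate for 1, 3 and 5 days. Palmitate was complexed with 5% fatty-acid-free BSA from a 5 mM solution, then diluted in serum-free DMEM to final concentration. Viability (% control) by MTT. Mean ± SD, n=3.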

HepG2 [2] = experiment: Induction of apoptosis in human HepG2 cells assessed as reduction in Bcl2 expression measured after 48 hrs by Western blot analysis; assay type: functional, cell-based; conditions: dose 1-10 µM
In short: (§2)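 Western blots for Bcl-2, Bax, cleaved caspase-3 and cleaved PARP in HepG2 cells after 48 h treatment (1, 5, 10 μM for PARP). Lysates cleared, protein quantified by BCA, run on SDS-PAGE to PVDF, blocked in 5% BSA, primary overnight at 4 °C, DyLight 800 secondary. Infrared scanning and densitometry normalized to β-actin. Mean ± SD, n=3.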

HepG2 [3] = experiment: Induction of apoptosis in human HepG2 cells assessed as increase in PARP cleavage at 1 to 10 uM measured after 48 hrs by Western blot analysis; assay type: functional, cell-based; conditions: dose 1-10 µM; in short: as §2
HepG2 [4] = experiment: Cell cycle arrest in human HepG2 cells assessed as accumulation at G0/G1 phase at 1 uM measured after 48 hrs by propidium iodide staining based flow cytometry (reference value: 56.24%); assay type: functional
HepG2 [5] = experiment: Induction of apoptosis in human HepG2 cells assessed as early apoptotic cells at 10 uM measured after 48 hrs by Annexin V-FITC/propidium iodide staining based flow cytometry (reference value: 4.03%); assay type: functional
In short: (§3)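 HepG2 cells incubated with the stated concentrations for 48 h, harvested, and stained with Annexin V-FITC and propidium iodide protected from light. Viable, early apoptotic, late apoptotic and necrotic fractions quantified by flow cytometry. Mean ± SD, n=3.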

A549 = experiment: Antiproliferative activity against human A549 cells assessed as cell growth inhibition after 72 hrs by MTT assay; assay type: functional, cell-based; conditions: A549, 72 h
In short: (§4)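 HepG2, A549 or MDA-MB-231 cells grown in DMEM with 10% FBS and penicillin/streptomycin at 37 °C, 5% CO2. Seeded at 3×10^3 per well, left 24 h, then exposed to a range of concentrations for 72 h. MTT added for 4 h, formazan dissolved in DMSO, absorbance read at 550 nm. Mean ± SD, n=3.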

Acetyl-CoA carboxylase 1 [6] = molecular target: T1, Acetyl-CoA carboxylase 1 (Homo sapiens, UniProt Q13085); experiment: Inhibition of ACC1 in human HepG2 cells assessed as reduction in intracellular malonyl-CoA level measured after 48 hrs by ELISA; assay type: cell-based; conditions: dose 1-10 µM
In short: (§5)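 HepG2 cells plated and exposed to the compound at several concentrations for 48 h. Cells washed with PBS, lysed in 1% Triton X-100 and spun 12000 rpm, 4 °C, 15 min. Malonyl-CoA measured by ELISA kit and triglyceride by GPO-POP kit, each normalised to BCA protein. Reported relative to control, mean ± SD, n=3.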

HepG2 [7] = experiment: Antiproliferative activity against human HepG2 cells assessed as cell growth inhibition after 72 hrs by MTT assay; assay type: functional, cell-based; conditions: HepG2, 72 h; in short: as §4
HepG2 [8] = experiment: Cell cycle arrest in human HepG2 cells assessed as accumulation at S phase at 10 uM measured after 48 hrs by propidium iodide staining based flow cytometry (reference value: 30.18%); assay type: functional
HepG2 [9] = experiment: Induction of apoptosis in human HepG2 cells assessed as necrotic cells at 10 uM measured after 48 hrs by Annexin V-FITC/propidium iodide staining based flow cytometry (reference value: 0.22%); assay type: functional; in short: as §3
HepG2 [10] = experiment: Antiproliferative activity against human HepG2 cells assessed as cell viability at 0.5 uM measured after 5 days in presence of 10 uM palmitate by MTT assay relative to control; assay type: functional; conditions: HepG2, 120 h, time 5 day, read-out: Activity; in short: as §1
HepG2 [11] = experiment: Induction of apoptosis in human HepG2 cells assessed as chromatin shrinkage at 1 to 10 uM measured after 48 hrs by Hoechst 33258 staining based fluorescence microscopic analysis; assay type: functional, cell-based; conditions: dose 1-10 µM
In short: (§6)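 HepG2 cells exposed to varying concentrations for 48 h in 6-well plates. Stained with Hoechst 33258 in the dark for 20 min, then nuclear morphology inspected by fluorescence microscopy.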

HepG2 [12] = experiment: Cell cycle arrest in human HepG2 cells assessed as accumulation at G0/G1 phase at 5 uM measured after 48 hrs by propidium iodide staining based flow cytometry (reference value: 56.24%); assay type: functional
HepG2 [13] = experiment: Induction of apoptosis in human HepG2 cells assessed as increase in caspase-3 activation at 1 to 10 uM measured after 48 hrs by Western blot analysis; assay type: functional, cell-based; conditions: dose 1-10 µM; in short: as §2
HepG2 [14] = experiment: Antiproliferative activity against human HepG2 cells assessed as reduction in cell viability measured after 72 hrs in presence of doxorubicin by MTT assay; assay type: functional, cell-based; conditions: dose 0.0875-1.4 µM
HepG2 [15] = experiment: Induction of apoptosis in human HepG2 cells assessed as necrotic cells at 1 uM measured after 48 hrs by Annexin V-FITC/propidium iodide staining based flow cytometry (reference value: 0.22%); assay type: functional; in short: as §3
Acetyl-CoA carboxylase 1 [16] = molecular target: T1, Acetyl-CoA carboxylase 1; experiment: Inhibition of recombinant human C-terminal His-tagged ACC1 (1 to 2383 residues) expressed in baculovirus infected Sf9 insect cells at 0.1 uM preincubated for 15 mins followed by substrate addition and measured after 60 mins by ADP-glo luminescence assay relative to control
HepG2 [17] = experiment: Induction of apoptosis in human HepG2 cells assessed as increase in early apoptotic cells measured after 48 hrs by Annexin V-FITC/propidium iodide staining based flow cytometry; assay type: functional, cell-based; conditions: dose 1-10 µM; in short: as §3
Acetyl-CoA carboxylase 1 [18] = molecular target: T1, Acetyl-CoA carboxylase 1; experiment: Inhibition of ACC1 in human HepG2 cells assessed as reduction in intracellular triglyceride level measured after 48 hrs by GPO-PAP method; assay type: cell-based; conditions: dose 1-10 µM; in short: as §5
HepG2 [19] = experiment: Antiproliferative activity against human HepG2 cells assessed as cell growth inhibition at 10 uM after 72 hrs by MTT assay relative to control; assay type: functional; conditions: read-out: GI
In short: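 Cells were DMEM/10% FBS cultures at 37 °C, 5% CO2, seeded at 3×10^3 per well and exposed for 72 h after 24 h attachment. Read-out was MTT with formazan in DMSO and absorbance at 550 nm, expressed as inhibition rate versus control.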

HepG2 [20] = experiment: Induction of apoptosis in human HepG2 cells assessed as necrotic cells at 5 uM measured after 48 hrs by Annexin V-FITC/propidium iodide staining based flow cytometry (reference value: 0.22%); assay type: functional; in short: as §3
Acetyl-CoA carboxylase 1 [21] = molecular target: T1, Acetyl-CoA carboxylase 1; experiment: Inhibition of ACC1 in human HepG2 cells assessed as reduction in intracellular malonyl-CoA level at 10 uM measured after 48 hrs by ELISA relative to control; assay type: cell-based; in short: as §5
HepG2 [22] = experiment: Induction of apoptosis in human HepG2 cells assessed as increase in Bax expression measured after 48 hrs by Western blot analysis; assay type: functional, cell-based; conditions: dose 1-10 µM; in short: as §2
HepG2 [23] = experiment: Induction of apoptosis in human HepG2 cells assessed as nuclear fragmentation at 1 to 10 uM measured after 48 hrs by Hoechst 33258 staining based fluorescence microscopic analysis; assay type: functional, cell-based; conditions: dose 1-10 µM; in short: as §6
Acetyl-CoA carboxylase 1 [24] = molecular target: T1, Acetyl-CoA carboxylase 1; experiment: Inhibition of ACC1 in human HepG2 cells assessed as reduction in intracellular triglyceride level at 10 uM measured after 48 hrs by GPO-PAP method relative to control; assay type: cell-based; in short: as §5
HepG2 [25] = experiment: Induction of apoptosis in human HepG2 cells assessed as viable cells at 1 uM measured after 48 hrs by Annexin V-FITC/propidium iodide staining based flow cytometry (reference value: 95.6%); assay type: functional; conditions: read-out: Activity; in short: as §3

IC50 (A549): 550 nM
inhibition (Acetyl-CoA carboxylase 1 [6]): Dose-dependent effect
IC50 (HepG2 [7]): 380 nM
inhibition (Acetyl-CoA carboxylase 1 [16]): 86.2%
inhibition (Acetyl-CoA carboxylase 1 [18]): Dose-dependent effect
inhibition (Acetyl-CoA carboxylase 1 [21]): 31.4%
inhibition (Acetyl-CoA carboxylase 1 [24]): 36.7%
Structure (SMILES): CC(C)(C)n1cc2c(n1)C(=O)CC1(CCN(C(=O)c3cc(-c4ccncc4)nc4ccccc34)CC1)O2
viability at 0.5 µM (HepG2 [1]): 87.1%
Activity (HepG2 [2]): Dose-dependent effect
Activity (HepG2 [3]): Active
Activity (HepG2 [4]): 67.68%
Activity (HepG2 [5]): 41.6%
Activity (HepG2 [8]): 6.48%
Activity (HepG2 [9]): 0.64%
viability at 0.5 µM (HepG2 [10]): 68.9%
Activity (HepG2 [11]): Active
Activity (HepG2 [12]): 78.83%
Activity (HepG2 [13]): Active
Activity (HepG2 [14]): Dose-dependent effect
Activity (HepG2 [15]): 3.61%
Activity (HepG2 [17]): Dose-dependent effect
inhibition of growth at 10 µM (HepG2 [19]): 80.1%
Activity (HepG2 [20]): 3.72%
Activity (HepG2 [22]): Dose-dependent effect
Activity (HepG2 [23]): Active
viability at 1 µM (HepG2 [25]): 72.1%
